Activity calls are given as the source filed them. No cut-off for these calls is given here.
Tests used:
[1] = molecular target: T1, NAD-dependent protein deacetylase sirtuin-1 (Homo sapiens) (UniProt Q96EB6); assay: Activation of human SIRT1 assessed as decrease in Km of enzyme for acetylated peptide substrate by mass spectrometry assay
T1 sequence (whole entry): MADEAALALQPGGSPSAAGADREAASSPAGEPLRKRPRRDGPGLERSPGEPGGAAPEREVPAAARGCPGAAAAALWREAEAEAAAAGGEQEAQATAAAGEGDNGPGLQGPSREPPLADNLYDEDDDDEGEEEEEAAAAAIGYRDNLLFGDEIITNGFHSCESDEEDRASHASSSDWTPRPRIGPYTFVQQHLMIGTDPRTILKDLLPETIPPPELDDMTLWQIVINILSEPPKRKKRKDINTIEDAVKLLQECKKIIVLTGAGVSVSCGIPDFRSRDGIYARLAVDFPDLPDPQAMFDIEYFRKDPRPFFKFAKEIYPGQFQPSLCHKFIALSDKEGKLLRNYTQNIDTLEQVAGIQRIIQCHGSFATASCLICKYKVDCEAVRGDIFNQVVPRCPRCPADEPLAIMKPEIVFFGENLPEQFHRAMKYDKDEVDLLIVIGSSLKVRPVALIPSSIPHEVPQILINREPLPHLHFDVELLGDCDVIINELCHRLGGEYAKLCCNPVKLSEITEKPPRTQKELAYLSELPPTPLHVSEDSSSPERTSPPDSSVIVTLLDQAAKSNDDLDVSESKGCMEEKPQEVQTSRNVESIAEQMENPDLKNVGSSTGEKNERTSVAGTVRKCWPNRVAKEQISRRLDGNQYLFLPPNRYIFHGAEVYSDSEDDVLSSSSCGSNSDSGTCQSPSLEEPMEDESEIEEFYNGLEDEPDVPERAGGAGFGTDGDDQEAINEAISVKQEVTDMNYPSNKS

[2] = molecular target: T1, NAD-dependent protein deacetylase sirtuin-1 (Homo sapiens); assay: (§1) Activation of human SIRT1 expressed in Escherichia coli BL21 by mass spectrometry assay
[3] = molecular target: T2, NAD-dependent protein deacetylase sirtuin-1 (Homo sapiens, UniProt Q96EB6); assay: as §1
T2 sequence (Q96EB6 whole entry): T1 sequence (whole entry)

[4] = molecular target: T3, NAD-dependent protein deacetylase sirtuin-2 (Homo sapiens, UniProt Q8IXJ6); assay: Activation of SIRT2 by mass spectrometry assay
T3 sequence (Q8IXJ6 whole entry): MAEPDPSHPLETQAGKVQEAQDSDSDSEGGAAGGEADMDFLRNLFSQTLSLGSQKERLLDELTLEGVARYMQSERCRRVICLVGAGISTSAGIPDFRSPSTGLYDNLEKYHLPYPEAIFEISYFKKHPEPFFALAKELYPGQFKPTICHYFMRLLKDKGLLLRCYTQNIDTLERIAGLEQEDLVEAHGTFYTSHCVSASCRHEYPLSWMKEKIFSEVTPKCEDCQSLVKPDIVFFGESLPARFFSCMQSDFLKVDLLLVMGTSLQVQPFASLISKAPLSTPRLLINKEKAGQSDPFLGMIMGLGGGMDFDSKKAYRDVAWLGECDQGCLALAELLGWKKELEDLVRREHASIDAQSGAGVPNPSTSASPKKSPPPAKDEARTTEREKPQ

[5] = molecular target: T4, NAD-dependent protein deacetylase sirtuin-3, mitochondrial (Homo sapiens, UniProt Q9NTG7); assay: Activation of SIRT3 by mass spectrometry assay
T4 sequence (Q9NTG7 whole entry): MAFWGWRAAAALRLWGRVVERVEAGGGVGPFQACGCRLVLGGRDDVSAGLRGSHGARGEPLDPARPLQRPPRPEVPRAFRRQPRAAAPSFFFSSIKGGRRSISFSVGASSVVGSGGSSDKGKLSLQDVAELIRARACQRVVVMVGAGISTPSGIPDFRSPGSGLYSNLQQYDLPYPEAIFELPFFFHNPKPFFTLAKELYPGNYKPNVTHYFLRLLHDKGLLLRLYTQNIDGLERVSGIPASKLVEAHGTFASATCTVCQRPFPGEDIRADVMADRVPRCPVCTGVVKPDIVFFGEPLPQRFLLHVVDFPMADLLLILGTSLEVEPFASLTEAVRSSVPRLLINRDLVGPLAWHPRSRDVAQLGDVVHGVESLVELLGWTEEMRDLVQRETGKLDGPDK

[6] = molecular target: T1, NAD-dependent protein deacetylase sirtuin-1 (Homo sapiens); assay: Activation of SIRT1 in human U2OS cells assessed as decrease in deacetylation level at 10 uM; type: cell-based
Procedure, shortened: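 U-2 OS cells seeded 1.5 × 10⁴/well; compounds in DMSO added after 24 h, then doxorubicin 1 μg/ml final to induce p53. Fixed, permeabilized, immunostained for Ac-Lys382-p53 and beta-tubulin, infrared scan; background-corrected acetyl signal normalized to tubulin, then to vehicle as % acetylated p53. Replicate plates co-treated with a SIRT1-specific inhibitor.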

Mus musculus [7] = assay: Reduction of glucose levels in DIO C57BL/6 mouse model at 5 mg/kg, po during insulin tolerance test; type: functional, organism-based; parameters: dose 5 mg/kg
Procedure, shortened: (§2)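 Male C57BL/6 mice, started at nine weeks, fed 60%-fat diet until mean weight ~40 g; 6-10 per group; once-daily oral gavage in 2% HPMC + 0.2% DOSS. Fed glucose at 2, 4, 6, 8, 10 weeks; IPGTT after 5 weeks; ITT after 10 weeks. One-way ANOVA with Dunnett's test vs control, p<0.05.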

Mus musculus [8] = assay: Reduction of fasting blood glucose in DIO C57BL/6 mouse model at 5 mg/kg, po assessed as glucose level by glucose tolerance test; type: functional; procedure, shortened: as §2

Activity [1] | Activity [2] [%] | EC50 [3] [µM] | EC50 [4] [µM] | EC50 [5] [µM] | Activity [6] | Structure (SMILES) | Activity (Mus musculus [7]) | Activity (Mus musculus [8]) [mg/h/dL]
Active | 296 | 0.36 | > 300 | > 300 | Active | O=C(Nc1ccccc1-c1cn2c(CN3CC[C@@H](O)C3)csc2n1)c1ccc2ccccc2c1 | – | –
– | – | – | – | – | – | CN(CCOc1ccc(CC2SC(=O)NC2=O)cc1)c1ccccn1 (stereo not drawn) [ROSIGLITAZONE] | Active | 496

Reference: ChEMBL document CHEMBL1147981, “Small molecule activators of SIRT1 as therapeutics for the treatment of type 2 diabetes” (Nature, 2007)
